Laboratory results published in ChEMBL document CHEMBL1144856, “Design, synthesis, and biological evaluation of 1-(4-sulfamylphenyl)-3-trifluoromethyl-5-indolyl pyrazolines as cyclooxygenase-2 (COX-2) and lipoxygenase (LOX) inhibitors” (Bioorg Med Chem, 2008).

Experiments:
[1] = biological target: T1, Prostaglandin G/H synthase 1 (Ovis aries, UniProt P05979); assay: Inhibition of ovine COX1 by enzyme immuno assay
T1 sequence (P05979 whole entry): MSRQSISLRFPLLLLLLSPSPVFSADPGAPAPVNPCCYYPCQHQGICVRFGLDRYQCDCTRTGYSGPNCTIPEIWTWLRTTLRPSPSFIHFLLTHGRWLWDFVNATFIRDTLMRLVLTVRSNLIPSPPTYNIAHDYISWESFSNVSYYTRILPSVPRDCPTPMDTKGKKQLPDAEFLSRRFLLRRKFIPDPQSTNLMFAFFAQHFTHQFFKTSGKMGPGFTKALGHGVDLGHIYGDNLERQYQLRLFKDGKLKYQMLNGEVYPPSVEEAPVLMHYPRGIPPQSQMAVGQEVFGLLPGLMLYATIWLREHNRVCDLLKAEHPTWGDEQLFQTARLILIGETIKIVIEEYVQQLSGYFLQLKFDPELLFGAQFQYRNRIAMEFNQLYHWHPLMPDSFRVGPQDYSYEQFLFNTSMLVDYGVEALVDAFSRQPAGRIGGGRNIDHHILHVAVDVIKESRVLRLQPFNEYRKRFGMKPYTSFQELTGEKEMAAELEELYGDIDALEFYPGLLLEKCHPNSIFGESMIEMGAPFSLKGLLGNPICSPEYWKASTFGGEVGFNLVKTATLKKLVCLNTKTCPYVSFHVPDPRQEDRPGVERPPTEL
How it was run: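 Hematin-reconstituted purified ovine COX-1 (six units) in 0.1 M Tris-HCl pH 8.0 with 5 mM EDTA and 2 mM phenol. Pre-incubated 1 h at room temperature with inhibitor in DMSO, then arachidonic acid added for 2 min at 37 °C. PGH2 was reduced with stannous chloride and PGF2α measured by EIA. Run in duplicate; IC50 is the mean of the duplicates.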

Ovis aries = organism: Ovis aries; assay: Selectivity ratio of IC50 for ovine COX1 to IC50 for ovine COX2
How it was run: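 Purified hematin-reconstituted ovine COX-1 and COX-2 (six units each) in Tris–HCl 0.1 M pH 8.0, 5 mM EDTA, 2 mM phenol. Enzymes were preincubated 1 h at room temperature with inhibitor in DMSO, then given arachidonic acid for 2 min at 37 °C. PGF2α from SnCl2 reduction of PGH2 was read by EIA. IC50s are means of duplicates; ratio is COX-1 IC50/COX-2 IC50.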

[2] = biological target: T2, Polyunsaturated fatty acid lipoxygenase ALOX12 (Homo sapiens) (UniProt P18054); assay: Inhibition of LOX12 from human platelets at 10 uM by enzyme immuno assay
T2 sequence (whole entry): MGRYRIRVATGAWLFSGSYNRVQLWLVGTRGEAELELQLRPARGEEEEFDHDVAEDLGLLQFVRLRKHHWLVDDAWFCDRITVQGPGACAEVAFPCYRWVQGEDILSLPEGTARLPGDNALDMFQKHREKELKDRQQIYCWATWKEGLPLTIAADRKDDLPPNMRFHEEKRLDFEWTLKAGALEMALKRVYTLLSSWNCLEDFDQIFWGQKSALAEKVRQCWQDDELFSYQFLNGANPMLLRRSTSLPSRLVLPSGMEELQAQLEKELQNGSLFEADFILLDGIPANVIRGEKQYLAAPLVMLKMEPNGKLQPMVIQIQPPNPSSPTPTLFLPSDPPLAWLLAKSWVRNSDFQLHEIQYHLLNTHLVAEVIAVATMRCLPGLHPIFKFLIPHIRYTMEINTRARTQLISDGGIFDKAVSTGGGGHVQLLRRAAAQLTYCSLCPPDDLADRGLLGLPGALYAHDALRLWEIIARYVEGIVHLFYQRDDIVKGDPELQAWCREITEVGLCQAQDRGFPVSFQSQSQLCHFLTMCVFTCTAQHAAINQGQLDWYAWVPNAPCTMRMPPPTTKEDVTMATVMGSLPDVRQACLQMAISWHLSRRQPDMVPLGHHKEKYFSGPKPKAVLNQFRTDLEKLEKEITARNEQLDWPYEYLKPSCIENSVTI
How it was run: (§1)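 Run by a contract lab. Enzyme sources: human PBML cells (LOX-5), human platelets (LOX-12), rabbit reticulocytes (LOX-15). Substrates: endogenous arachidonic acid (LOX-5), added arachidonic acid (LOX-12), linoleic acid (LOX-15). Inhibition read as LTB4 (LOX-5), 12-HETE (LOX-12) or 15-HETE (LOX-15), quantified by EIA and spectrophotometrically.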

[3] = biological target: T3, Polyunsaturated fatty acid lipoxygenase ALOX15 (Oryctolagus cuniculus) (UniProt P12530); assay: Inhibition of LOX15 from rabbit reticulocytes at 10 uM by enzyme immuno assay; how it was run: as §1
T3 sequence (whole entry): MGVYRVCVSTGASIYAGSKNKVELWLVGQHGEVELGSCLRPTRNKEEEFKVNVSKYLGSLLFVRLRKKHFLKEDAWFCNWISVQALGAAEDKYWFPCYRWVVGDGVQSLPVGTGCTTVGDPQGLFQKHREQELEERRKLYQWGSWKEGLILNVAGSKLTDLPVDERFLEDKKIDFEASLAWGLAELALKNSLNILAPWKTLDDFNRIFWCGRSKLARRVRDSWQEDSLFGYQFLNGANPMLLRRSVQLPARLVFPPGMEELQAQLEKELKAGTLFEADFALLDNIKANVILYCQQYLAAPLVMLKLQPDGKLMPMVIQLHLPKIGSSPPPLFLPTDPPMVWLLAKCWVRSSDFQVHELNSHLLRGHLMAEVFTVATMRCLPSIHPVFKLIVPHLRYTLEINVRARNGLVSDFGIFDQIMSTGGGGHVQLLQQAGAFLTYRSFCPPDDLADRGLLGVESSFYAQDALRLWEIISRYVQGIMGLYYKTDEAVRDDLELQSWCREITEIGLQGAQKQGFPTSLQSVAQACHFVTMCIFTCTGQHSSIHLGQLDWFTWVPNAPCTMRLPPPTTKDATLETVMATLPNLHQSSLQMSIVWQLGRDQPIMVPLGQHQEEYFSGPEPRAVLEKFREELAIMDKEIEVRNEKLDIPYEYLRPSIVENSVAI

[4] = biological target: T4, Polyunsaturated fatty acid 5-lipoxygenase (Homo sapiens) (UniProt P09917); assay: Inhibition of LOX5 from human PBML cells at 10 uM by enzyme immuno assay; type: cell-based; how it was run: as §1
T4 sequence (whole entry): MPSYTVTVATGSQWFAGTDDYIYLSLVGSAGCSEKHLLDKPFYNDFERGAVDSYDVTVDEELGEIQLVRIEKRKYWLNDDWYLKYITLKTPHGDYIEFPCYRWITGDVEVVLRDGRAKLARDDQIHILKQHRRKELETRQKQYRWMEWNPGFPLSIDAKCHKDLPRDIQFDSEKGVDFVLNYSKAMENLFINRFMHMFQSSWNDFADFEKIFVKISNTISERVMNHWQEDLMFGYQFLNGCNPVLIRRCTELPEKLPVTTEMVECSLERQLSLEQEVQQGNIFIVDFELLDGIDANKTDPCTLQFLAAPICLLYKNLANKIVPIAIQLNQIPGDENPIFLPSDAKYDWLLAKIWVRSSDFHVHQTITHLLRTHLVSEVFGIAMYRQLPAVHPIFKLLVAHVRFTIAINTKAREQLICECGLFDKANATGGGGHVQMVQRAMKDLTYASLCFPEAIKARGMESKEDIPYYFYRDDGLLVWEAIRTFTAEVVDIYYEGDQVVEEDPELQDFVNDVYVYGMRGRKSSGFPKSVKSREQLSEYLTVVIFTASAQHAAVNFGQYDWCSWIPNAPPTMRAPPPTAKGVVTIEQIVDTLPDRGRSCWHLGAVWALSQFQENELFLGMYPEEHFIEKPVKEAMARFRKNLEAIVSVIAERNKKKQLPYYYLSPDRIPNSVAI

| SMILES | IC50 [1] | Ratio IC50 (Ovis aries) | inhibition [2] | inhibition [3] | inhibition [4] |
| --- | --- | --- | --- | --- | --- |
| NS(=O)(=O)c1ccc(N2N=C(C(F)(F)F)CC2c2c[nH]c3c(Cl)cccc23)cc1 (single isomer, unassigned; enantiomer 1) [listing 1 of 2 here] | > 100 µM | – | – | – | – |
| N#Cc1ccc2c(C3CC(C(F)(F)F)=NN3c3ccc(S(N)(=O)=O)cc3)c[nH]c2c1 (configuration not stated) | > 100 µM | 0 | – | – | – |
| NS(=O)(=O)c1ccc(N2N=C(C(F)(F)F)CC2c2c[nH]c3cc(Cl)ccc23)cc1 (configuration not stated) | > 100 µM | 0 | -2% | 36% | 51% |
| NS(=O)(=O)c1ccc(N2N=C(C(F)(F)F)CC2c2c[nH]c3c(Cl)cccc23)cc1 (single isomer, unassigned; enantiomer 1) [listing 2 of 2 here] | – | > 345 | – | – | – |
| NS(=O)(=O)c1ccc(N2N=C(C(F)(F)F)CC2c2c[nH]c3ccc([N+](=O)[O-])cc23)cc1 (configuration not stated) | > 100 µM | 2 | – | – | – |
| NS(=O)(=O)c1ccc(N2N=C(C(F)(F)F)CC2c2c[nH]c3cc([N+](=O)[O-])ccc23)cc1 (configuration not stated) | > 100 µM | 0 | – | – | – |
| NS(=O)(=O)c1ccc(N2N=C(C(F)(F)F)CC2c2c[nH]c3ccc(C(=O)O)cc23)cc1 (configuration not stated) | > 100 µM | 0 | – | – | – |
| NS(=O)(=O)c1ccc(N2N=C(C(F)(F)F)CC2c2c[nH]c3c(Cl)cccc23)cc1 (stereo in doubt; 5f) [listing 1 of 2 here] | – | > 26 | 3% | 36% | 94% |
| Cc1[nH]c2cc(Cl)ccc2c1C1CC(C(F)(F)F)=NN1c1ccc(S(N)(=O)=O)cc1 (configuration not stated) | > 100 µM | > 17 | – | – | – |
| Cc1ccc(-c2cc(C(F)(F)F)nn2-c2ccc(S(N)(=O)=O)cc2)cc1 | – | – | 7% | 22% | – |
| NS(=O)(=O)c1ccc(N2N=C(C(F)(F)F)CC2c2c[nH]c3c(Cl)cccc23)cc1 (single isomer, unassigned; enantiomer 2) [listing 1 of 2 here] | > 100 µM | – | – | – | – |
| NS(=O)(=O)c1ccc(N2N=C(C(F)(F)F)CC2c2c[nH]c3c(Cl)cccc23)cc1 (stereo in doubt; 5f) [listing 2 of 2 here] | > 100 µM | – | – | – | – |
| NS(=O)(=O)c1ccc(N2N=C(C(F)(F)F)CC2c2c[nH]c3cc(Br)ccc23)cc1 (configuration not stated) | > 100 µM | > 23 | – | – | – |
| CS(=O)(=O)c1ccc(C2=C(c3ccccc3)C(=O)OC2)cc1 | – | – | -2% | 6% | 11% |
| NS(=O)(=O)c1ccc(-n2nc(C(F)(F)F)cc2-c2c[nH]c3ccccc23)cc1 | > 100 µM | 0 | – | – | – |
| N#Cc1ccc2[nH]cc(C3CC(C(F)(F)F)=NN3c3ccc(S(N)(=O)=O)cc3)c2c1 (configuration not stated) | > 100 µM | 0 | – | – | – |
| NS(=O)(=O)c1ccc(N2N=C(C(F)(F)F)CC2c2c[nH]c3c([N+](=O)[O-])cccc23)cc1 (configuration not stated) | > 100 µM | 0 | – | – | – |
| NS(=O)(=O)c1ccc(N2N=C(C(F)(F)F)CC2c2c[nH]c3cc(F)ccc23)cc1 (configuration not stated) | > 100 µM | 0 | – | – | – |

The next lines start with the values.

| IC50 [1] | Ratio IC50 (Ovis aries) | inhibition [2] | inhibition [3] | inhibition [4] | SMILES |
| --- | --- | --- | --- | --- | --- |
| > 100 µM | 0 | – | – | – | Nc1cccc2[nH]cc(C3CC(C(F)(F)F)=NN3c3ccc(S(N)(=O)=O)cc3)c12 (configuration not stated) |
| > 100 µM | > 118 | – | – | – | Nc1ccc2[nH]cc(C3CC(C(F)(F)F)=NN3c3ccc(S(N)(=O)=O)cc3)c2c1 (configuration not stated) |
| – | > 72 | 5% | 31% | 41% | NS(=O)(=O)c1ccc(N2N=C(C(F)(F)F)CC2c2c[nH]c3ccccc23)cc1 (stereo in doubt; 5a) [listing 1 of 2 here] |
| > 100 µM | – | – | – | – | NS(=O)(=O)c1ccc(N2N=C(C(F)(F)F)CC2c2c[nH]c3ccccc23)cc1 (stereo in doubt; 5a) [listing 2 of 2 here] |
| – | > 8 | – | – | – | NS(=O)(=O)c1ccc(N2N=C(C(F)(F)F)CC2c2c[nH]c3ccccc23)cc1 (single isomer, unassigned; enantiomer 2) [listing 1 of 2 here] |
| > 100 µM | – | – | – | – | NS(=O)(=O)c1ccc(N2N=C(C(F)(F)F)CC2c2c[nH]c3ccccc23)cc1 (single isomer, unassigned; enantiomer 2) [listing 2 of 2 here] |
| > 100 µM | > 42 | – | – | – | Nc1cccc2c(C3CC(C(F)(F)F)=NN3c3ccc(S(N)(=O)=O)cc3)c[nH]c12 (configuration not stated) |
| > 100 µM | 12 | – | – | – | COc1cccc2[nH]cc(C3CC(C(F)(F)F)=NN3c3ccc(S(N)(=O)=O)cc3)c12 (configuration not stated) |
| > 100 µM | 14 | – | – | – | Nc1ccc2c(C3CC(C(F)(F)F)=NN3c3ccc(S(N)(=O)=O)cc3)c[nH]c2c1 (configuration not stated) |
| – | > 1 | – | – | – | NS(=O)(=O)c1ccc(N2N=C(C(F)(F)F)CC2c2c[nH]c3c(Cl)cccc23)cc1 (single isomer, unassigned; enantiomer 2) [listing 2 of 2 here] |
| > 100 µM | > 8 | – | – | – | NS(=O)(=O)c1ccc(N2N=C(C(F)(F)F)CC2c2c[nH]c3ccc(F)cc23)cc1 (configuration not stated) |
| – | > 119 | – | – | – | NS(=O)(=O)c1ccc(N2N=C(C(F)(F)F)CC2c2c[nH]c3ccccc23)cc1 (single isomer, unassigned; enantiomer 1) [listing 1 of 2 here] |
| > 100 µM | > 3 | – | – | – | NS(=O)(=O)c1ccc(N2N=C(C(F)(F)F)CC2c2c[nH]c3ccc(Cl)cc23)cc1 (configuration not stated) |
| > 100 µM | – | – | – | – | NS(=O)(=O)c1ccc(N2N=C(C(F)(F)F)CC2c2c[nH]c3ccccc23)cc1 (single isomer, unassigned; enantiomer 1) [listing 2 of 2 here] |
